From ChEMBL document CHEMBL1143294, “Synthesis and antifungal activity of 1,2,3-triazole containing fluconazole analogues” (Bioorg Med Chem Lett, 2009)
Values after ≈ are worked out from the molar mass of the structure shown.

Columns and labels:
Candida albicans [1] = assay: Antimicrobial activity against Candida albicans by broth microdilution method; type: functional, organism-based
Outline: (§1)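 Standard broth microdilution following NCCLS guidelines. MIC and IC50 values were determined.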

Cryptococcus neoformans = assay: Antimicrobial activity against Cryptococcus neoformans by broth microdilution method; type: functional, organism-based; outline: as §1
Sporothrix schenckii = assay: Antimicrobial activity against Sporothrix schenckii by broth microdilution method; type: functional, organism-based; outline: as §1
[2] = tested on: Trichophyton mentagrophytes; assay: Antimicrobial activity against Trichophyton mentagrophytes by broth microdilution method; type: functional, organism-based; outline: as §1
Aspergillus fumigatus = assay: Antimicrobial activity against Aspergillus fumigatus by broth microdilution method; type: functional, organism-based; outline: as §1
Candida parapsilosis = assay: Antimicrobial activity against Candida parapsilosis ATCC 22019 by broth microdilution method; type: functional, organism-based; conditions: Lodderomyces parapsilosis; outline: as §1
Candida albicans [3] = assay: Antimicrobial activity against Candida albicans infected Swiss mouse assessed as reduction of kidney fungal load at 50 mg/kg, po administered once daily for 7 days measured after 9 days; type: functional; set-up: scale not given: the % may be the effect or the level left
Outline: (§2)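 Swiss mice received an intravenous Candida albicans challenge, with five mice per group. Test agent was given orally in PEG 200 once a day for 7 days. Mice were sacrificed on day 9, and kidney fungal burden was counted as CFU/g tissue. Results are expressed as % reduction in CFU relative to the untreated control group.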

Candida albicans [4] = assay: Antimicrobial activity against Candida albicans infected Swiss mouse assessed as reduction of kidney fungal load at 25 mg/kg, po administered once daily for 7 days measured after 9 days; type: functional; set-up: scale not given: the % may be the effect or the level left; outline: as §2
[5] = Cytotoxicity against human Hep3B cells at 0.001 mg/ml; type: cell-based; conditions: hep 3b2
Outline: (§3)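 Antiproliferative assay in human hepatocellular carcinoma Hep3B and human epithelial carcinoma A431 cells. Compounds were tested across 0.001–1 mg/ml.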

A-431 [6] = assay: Cytotoxicity against human A431 cells at 1 mg/ml; type: cell-based; outline: as §3
[7] = Cytotoxicity against human Hep3B cells; conditions: hep 3b2
A-431 [8] = assay: Cytotoxicity against human A431 cells at 1 mg/ml
[9] = Cytotoxicity against human Hep3B cells at 0.001 mg/ml; conditions: hep 3b2
A-431 [10] = assay: Cytotoxicity against human A431 cells at 0.001 mg/ml; type: cell-based; outline: as §3

Row | Structure (SMILES) | IC50 (Candida albicans [1]) [µg/mL] | MIC (Candida albicans [1]) [µg/mL] | IC50 (Cryptococcus neoformans) [µg/mL] | MIC (Cryptococcus neoformans) [µg/mL] | IC50 (Sporothrix schenckii) [µg/mL] | MIC (Sporothrix schenckii) [µg/mL] | IC50 [2] [µg/mL] | MIC [2] [µg/mL] | IC50 (Aspergillus fumigatus) [µg/mL] | MIC (Aspergillus fumigatus) [µg/mL] | IC50 (Candida parapsilosis) [µg/mL] | MIC (Candida parapsilosis) [µg/mL] | Activity (Candida albicans [3]) [%] | Activity (Candida albicans [4]) [%] | Activity [5] | Activity (A-431 [6]) | Activity [7] | Activity (A-431 [8]) | Activity [9] | Activity (A-431 [10])
1 | CCCCCCCCn1cc(CC(O)(Cn2cncn2)c2ccc(F)cc2F)nn1 (configuration not stated) | 0.001 (≈ 0.00239 µM) | 0.002 (≈ 0.00478 µM) | < 0.006 | 0.002 (≈ 0.00478 µM) | 0.008 (≈ 0.0191 µM) | 0.036 (≈ 0.086 µM) | 0.249 (≈ 0.595 µM) | 0.48 (≈ 1.15 µM) | 0.8 (≈ 1.91 µM) | 1.12 (≈ 2.68 µM) | 0.002 (≈ 0.00478 µM) | 0.01 (≈ 0.0239 µM) | 97.4 | 41.2 | Non-toxic | Toxic | Non-toxic |  |  | 
2 | C[Si](C)(C)c1cn(CC(O)(Cn2cncn2)c2ccc(F)cc2F)nn1 (configuration not stated) | 3.04 (≈ 8.03 µM) | 3.26 (≈ 8.61 µM) | 1.01 (≈ 2.67 µM) | 1.56 (≈ 4.12 µM) | 3.11 (≈ 8.22 µM) | 3.16 (≈ 8.35 µM) | 8.57 (≈ 22.6 µM) | 15.6 (≈ 41.1 µM) | 43.2 (≈ 114 µM) | 49.8 (≈ 132 µM) | 33.1 (≈ 87.5 µM) | 44.5 (≈ 118 µM) |  |  |  |  |  |  |  | 
3 | OC(Cc1c[nH]nn1)(Cn1cncn1)c1ccc(F)cc1F (configuration not stated) | 2.74 (≈ 8.95 µM) | 3.16 (≈ 10.3 µM) | 0.69 (≈ 2.25 µM) | 3.12 (≈ 10.2 µM) | 4.43 (≈ 14.5 µM) | 12.4 (≈ 40.5 µM) | 47 (≈ 153 µM) | 49 (≈ 160 µM) | > 50 | > 50 | 16.8 (≈ 55 µM) | 29.1 (≈ 95 µM) |  |  |  |  |  |  |  | 
4 | C[C@H](CCC(=O)OCc1cn(CC(O)(Cn2cncn2)c2ccc(F)cc2F)nn1)[C@H]1CC[C@H]2[C@@H]3CC[C@@H]4C[C@H](O)CC[C@]4(C)[C@H]3C[C@H](O)[C@]12C (some centres not stated) | < 0.001 | < 0.001 | < 0.001 | 0.01 (≈ 0.0141 µM) | 0.76 (≈ 1.07 µM) | 0.84 (≈ 1.18 µM) | 46.5 (≈ 65.4 µM) | > 50 | 6.24 (≈ 8.78 µM) | > 50 | 0.38 (≈ 0.535 µM) | 0.396 (≈ 0.557 µM) | 38.2 |  | Non-toxic | Toxic | Non-toxic | Toxic |  | 
5 | CC(=O)N1CCN(c2ccc(OCC3COC(Cn4ccnc4)(c4ccc(Cl)cc4Cl)O3)cc2)CC1 (configuration not stated) [KETOCONAZOLE] | 0.001 (≈ 0.00188 µM) | 0.002 (≈ 0.00376 µM) | 0.001 (≈ 0.00188 µM) | 0.001 (≈ 0.00188 µM) | 0.026 (≈ 0.0489 µM) | 0.031 (≈ 0.0583 µM) | 2.12 (≈ 3.99 µM) | 4 (≈ 7.53 µM) | 0.008 (≈ 0.0151 µM) | 2 (≈ 3.76 µM) | 0.024 (≈ 0.0452 µM) | 0.031 (≈ 0.0583 µM) |  |  | Non-toxic | Toxic |  | Toxic | Non-toxic | 
6 | OC(Cn1cncn1)(Cn1cncn1)c1ccc(F)cc1F [FLUCONAZOLE] |  | 0.5 (≈ 1.63 µM) | 0.45 (≈ 1.47 µM) | 1 (≈ 3.27 µM) |  | 2 (≈ 6.53 µM) | 0.6 (≈ 1.96 µM) | 1 (≈ 3.27 µM) |  | 2 (≈ 6.53 µM) |  | 1 (≈ 3.27 µM) |  |  | Non-toxic | Toxic |  |  | Non-toxic | Toxic
7 | OC(Cn1cncn1)(Cn1ccnn1)c1ccc(F)cc1F (configuration not stated) | 0.72 (≈ 2.35 µM) | 1.48 (≈ 4.83 µM) | 0.03 (≈ 0.098 µM) | 0.78 (≈ 2.55 µM) | 5.77 (≈ 18.8 µM) | 10.6 (≈ 34.7 µM) | 6.45 (≈ 21.1 µM) | 12.2 (≈ 39.7 µM) | > 50 | > 50 | 6.83 (≈ 22.3 µM) | 12.8 (≈ 41.9 µM) |  |  |  |  |  |  |  | 
8 | C[C@@H]1[C@H](O)[C@@H](C)/C=C/C=C/C=C/C=C/C=C/C=C/C=C/[C@H](O[C@@H]2O[C@H](C)[C@@H](O)[C@H](N)[C@@H]2O)C[C@@H]2O[C@](O)(C[C@@H](O)C[C@@H](O)[C@H](O)CC[C@@H](O)C[C@@H](O)CC(=O)O[C@H]1C)C[C@H](O)[C@H]2C(=O)O [AMPHOTERICIN B] |  | 0.12 (≈ 0.13 µM) |  | 0.06 (≈ 0.0649 µM) |  | 0.12 (≈ 0.13 µM) | 0.02 (≈ 0.0216 µM) | 0.12 (≈ 0.13 µM) |  | 0.5 (≈ 0.541 µM) |  | 0.12 (≈ 0.13 µM) |  |  | Non-toxic | Toxic |  | Toxic | Non-toxic | 
9 | CCCCCCc1cn(CC(O)(Cn2cncn2)c2ccc(F)cc2F)nn1 (configuration not stated) | 0.018 (≈ 0.0461 µM) | 0.032 (≈ 0.082 µM) | < 0.01 | 0.02 (≈ 0.0512 µM) | 0.043 (≈ 0.11 µM) | 0.14 (≈ 0.359 µM) | 2.46 (≈ 6.3 µM) | 6.72 (≈ 17.2 µM) | 5 (≈ 12.8 µM) | 6.9 (≈ 17.7 µM) | 0.12 (≈ 0.307 µM) | 0.39 (≈ 0.999 µM) | 95 |  | Non-toxic | Toxic | Non-toxic | Toxic |  | 
10 | C[C@H](CCC(=O)OCc1cn(CC(O)(Cn2cncn2)c2ccc(F)cc2F)nn1)[C@H]1CC[C@H]2[C@@H]3[C@H](O)C[C@@H]4C[C@H](O)CC[C@]4(C)[C@H]3C[C@H](O)[C@]12C (some centres not stated) | 0.35 (≈ 0.482 µM) | 0.442 (≈ 0.608 µM) | 0.03 (≈ 0.0413 µM) | 0.19 (≈ 0.261 µM) | 11.3 (≈ 15.5 µM) | 12.6 (≈ 17.3 µM) | 8.9 (≈ 12.2 µM) | 18.4 (≈ 25.3 µM) | 31.2 (≈ 43 µM) | > 50 | 2.93 (≈ 4.03 µM) | 5.15 (≈ 7.09 µM) |  |  | Non-toxic | Toxic |  | Toxic | Non-toxic | 
